In ChEMBL document CHEMBL3232844, “Synthesis and structure activity relationships of schweinfurthin indoles” (2014):

How the values were obtained:
Type in all cases: functional
[1] = Cytotoxicity against human OVCAR4 cells
Procedure, shortened: (§1)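 Tested in a 60-cell-line human tumor panel screen; the read-out is growth inhibition, reported as GI50 for each cell line.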

CAKI-1 = test: Cytotoxicity against human Caki1 cells; procedure, shortened: as §1
[2] = Cytotoxicity against human NCI-ADR-RES cells; procedure, shortened: as §1
HOP-62 = test: Cytotoxicity against human HOP62 cells; procedure, shortened: as §1
SK-MEL-5 = test: Cytotoxicity against human SK-MEL-5 cells; procedure, shortened: as §1
SNB-19 = test: Cytotoxicity against human SNB19 cells; procedure, shortened: as §1
PC-3 = test: Cytotoxicity against human PC3 cells; procedure, shortened: as §1
[3] = Cytotoxicity against human OVCAR8 cells; procedure, shortened: as §1
SR = test: Cytotoxicity against human SR cells
Procedure, shortened: (§2)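 Cell line run as part of the 60-cell-line screening panel; growth inhibition was reported as a GI50 for each line.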

SK-OV-3 = test: Cytotoxicity against human SKOV3 cells; procedure, shortened: as §1
NCI-H460 = test: Cytotoxicity against human NCI-H460 cells; procedure, shortened: as §1
[4] = Cytotoxicity against human UACC257 cells; procedure, shortened: as §2
SF-295 = test: Cytotoxicity against human SF295 cells; procedure, shortened: as §1
BT-549 = test: Cytotoxicity against human BT549 cells; procedure, shortened: as §1
ACHN = test: Cytotoxicity against human ACHN cells; procedure, shortened: as §1
TK-10 = test: Cytotoxicity against human TK10 cells; procedure, shortened: as §2
MDA-MB-435 = test: Cytotoxicity against human MDA-MB-435 cells; procedure, shortened: as §1
RXF 393 = test: Cytotoxicity against human RXF393 cells; procedure, shortened: as §1
HCC 2998 = test: Cytotoxicity against human HCC2998 cells; procedure, shortened: as §1
SK-MEL-2 = test: Cytotoxicity against human SK-MEL-2 cells; procedure, shortened: as §1
SNB-75 = test: Cytotoxicity against human SNB75 cells; procedure, shortened: as §2
M14 = test: Cytotoxicity against human M14 cells; procedure, shortened: as §1
A498 = test: Cytotoxicity against human A498 cells; procedure, shortened: as §1
HCT-116 = test: Cytotoxicity against human HCT116 cells; procedure, shortened: as §1
MCF7 = test: Cytotoxicity against human MCF7 cells; procedure, shortened: as §1
786-0 = test: Cytotoxicity against human 786-0 cells; procedure, shortened: as §1
NCI-H226 = test: Cytotoxicity against human NCI-H226 cells; procedure, shortened: as §1
NCI-H322M = test: Cytotoxicity against human NCI-H322M cells; procedure, shortened: as §1
[5] = Cytotoxicity against human UO31 cells; procedure, shortened: as §2
SN12C = test: Cytotoxicity against human SN12C cells; procedure, shortened: as §1
[6] = Cytotoxicity against human OVCAR3 cells; procedure, shortened: as §1
SF-268 = test: Cytotoxicity against human SF268 cells; procedure, shortened: as §1
MOLT-4 = test: Cytotoxicity against human MOLT4 cells; procedure, shortened: as §1
LOX IMVI = test: Cytotoxicity against human LOXIMVI cells; procedure, shortened: as §1
CCRF-CEM = test: Cytotoxicity against human CCRF-CEM cells
HL-60(TB) = test: Cytotoxicity against human HL-60(TB) cells
Procedure, shortened: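 Tested within the NCI 60-cell-line screen, with GI50 as the read-out. Values are the average of two independent experiments. The lowest concentration tested was 10 nM.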

MDA-MB-231 = test: Cytotoxicity against human MDA-MB-231 cells; procedure, shortened: as §1
MDA-MB-468 = test: Cytotoxicity against human MDA-MB-468 cells; procedure, shortened: as §1
A549 = test: Cytotoxicity against human A549 cells; procedure, shortened: as §1
KM12 = test: Cytotoxicity against human KM12 cells; procedure, shortened: as §1
HT-29 = test: Cytotoxicity against human HT-29 cells; procedure, shortened: as §1
[7] = Cytotoxicity against human UACC62 cells; procedure, shortened: as §2
U-251 = test: Cytotoxicity against human U251 cells; procedure, shortened: as §2
[8] = read-out: pLC50 (the source's name) (converted)

COc1cc(/C=C/c2cc(O)c3cc[nH]c3c2)cc2c1O[C@]1(C)CC[C@@H](O)C(C)(C)[C@H]1C2
GI50 ([1]; OVCAR-4): 3.31 µM
CC50 ([1]; OVCAR-4, read-out: pLC50 (the source's name) (converted)): > 100 µM
TGI ([1]; OVCAR-4, read-out: pTGI (converted)): 34.7 µM
GI50 (CAKI-1): 0.741 µM
LC50 (CAKI-1): 20.9 µM
TGI (CAKI-1; read-out: pTGI (converted)): 2.29 µM
GI50 [2]: 2.57 µM
CC50 [2, 8]: > 100 µM
TGI ([2]; read-out: pTGI (converted)): 33.9 µM
GI50 (HOP-62): 1.91 µM
CC50 (HOP-62; [8]): > 100 µM
TGI (HOP-62; read-out: pTGI (converted)): 8.13 µM
GI50 (SK-MEL-5): 0.195 µM
CC50 (SK-MEL-5; [8]): 1.12 µM
TGI (SK-MEL-5; read-out: pTGI (converted)): 0.457 µM
GI50 (SNB-19): 1.32 µM
CC50 (SNB-19; [8]): > 100 µM
TGI (SNB-19; read-out: pTGI (converted)): 18.2 µM
GI50 (PC-3): 0.631 µM
LC50 (PC-3): > 100 µM
TGI (PC-3; read-out: pTGI (converted)): 38 µM
GI50 ([3]; OVCAR-8): 1.2 µM
CC50 ([3]; OVCAR-8, read-out: pLC50 (the source's name) (converted)): > 100 µM
TGI ([3]; OVCAR-8, read-out: pTGI (converted)): 30.9 µM
GI50 (SR): 0.302 µM
CC50 (SR; [8]): > 100 µM
TGI (SR; read-out: pTGI (converted)): 9.55 µM
GI50 (SK-OV-3): 1.51 µM
LC50 (SK-OV-3): > 100 µM
TGI (SK-OV-3; read-out: pTGI (converted)): 10 µM
GI50 (NCI-H460): 0.871 µM
CC50 (NCI-H460; [8]): 5.37 µM
TGI (NCI-H460; read-out: pTGI (converted)): 2.29 µM
GI50 ([4]; UACC-257): 2.34 µM
CC50 ([4]; UACC-257, read-out: pLC50 (the source's name) (converted)): 28.8 µM
TGI ([4]; UACC-257, read-out: pTGI (converted)): 8.32 µM
GI50 (SF-295; read-out: GI50): 0.23 µM
GI50 (SF-295; read-out: pGI50 (converted)): 0.234 µM
CC50 (SF-295; [8]): 6.03 µM
TGI (SF-295; read-out: pTGI (converted)): 1 µM
GI50 (BT-549): 0.178 µM
CC50 (BT-549; [8]): 95.5 µM
TGI (BT-549; read-out: pTGI (converted)): 4.57 µM
GI50 (ACHN): 1.1 µM
LC50 (concentration killing 50% of cells) (ACHN): > 100 µM
TGI (ACHN; read-out: pTGI (converted)): 14.1 µM
GI50 (TK-10): 5.62 µM
LC50 (TK-10): > 100 µM
TGI (TK-10; read-out: pTGI (converted)): 49 µM
GI50 (MDA-MB-435): 0.933 µM
CC50 (MDA-MB-435; [8]): 85.1 µM
TGI (MDA-MB-435; read-out: pTGI (converted)): 11.2 µM
GI50 (RXF 393): 0.115 µM
LC50 (RXF 393): 0.871 µM
TGI (RXF 393; read-out: pTGI (converted)): 0.316 µM
GI50 (HCC 2998): 2.88 µM
CC50 (HCC 2998; [8]): 55 µM
TGI (HCC 2998; read-out: pTGI (converted)): 14.5 µM
GI50 (SK-MEL-2): 1.12 µM
CC50 (SK-MEL-2; [8]): 31.6 µM
TGI (SK-MEL-2; read-out: pTGI (converted)): 7.24 µM
GI50 (SNB-75): 0.269 µM
CC50 (SNB-75; [8]): > 100 µM
TGI (SNB-75; read-out: pTGI (converted)): 4.57 µM
GI50 (M14): 0.676 µM
CC50 (M14; [8]): 6.17 µM
TGI (M14; read-out: pTGI (converted)): 2.19 µM
GI50 (A498): 1.55 µM
CC50 (A498; [8]): 56.2 µM
TGI (A498; read-out: pTGI (converted)): 8.91 µM
GI50 (HCT-116): 0.912 µM
CC50 (HCT-116; [8]): 6.03 µM
TGI (HCT-116; read-out: pTGI (converted)): 2.45 µM
GI50 (MCF7): 1.29 µM
LC50 (MCF7): 51.3 µM
TGI (MCF7; read-out: pTGI (converted)): 20.4 µM
GI50 (786-0): 0.372 µM
LC50 (concentration killing 50% of cells) (786-0): 6.31 µM
TGI (786-0; read-out: pTGI (converted)): 1.82 µM
GI50 (NCI-H226): 12 µM
CC50 (NCI-H226; [8]): 70.8 µM
TGI (NCI-H226; read-out: pTGI (converted)): 28.8 µM
GI50 (NCI-H322M): 3.47 µM
CC50 (NCI-H322M; [8]): > 100 µM
TGI (NCI-H322M; read-out: pTGI (converted)): 25.1 µM
GI50 ([5]; UO-31): 0.479 µM
LC50 ([5]; UO-31): > 100 µM
TGI ([5]; UO-31, read-out: pTGI (converted)): 2.04 µM
GI50 (SN12C): 7.08 µM
LC50 (SN12C): > 100 µM
TGI (SN12C; read-out: pTGI (converted)): 67.6 µM
GI50 ([6]; OVCAR-3): 1.82 µM
CC50 ([6]; OVCAR-3, read-out: pLC50 (the source's name) (converted)): > 100 µM
TGI ([6]; OVCAR-3, read-out: pTGI (converted)): 10.5 µM
GI50 (SF-268): 0.794 µM
CC50 (SF-268; [8]): > 100 µM
TGI (SF-268; read-out: pTGI (converted)): 34.7 µM
GI50 (MOLT-4): 0.309 µM
CC50 (MOLT-4; [8]): 75.9 µM
TGI (MOLT-4; read-out: pTGI (converted)): 1.78 µM
GI50 (LOX IMVI): 0.363 µM
CC50 (LOX IMVI; [8]): 4.57 µM
TGI (LOX IMVI; read-out: pTGI (converted)): 1.32 µM
GI50 (CCRF-CEM): 0.525 µM
CC50 (CCRF-CEM; [8]): > 100 µM
TGI (CCRF-CEM; read-out: pTGI (converted)): 36.3 µM
GI50 (HL-60(TB)): 0.513 µM
CC50 (HL-60(TB); [8]): > 100 µM
TGI (HL-60(TB); read-out: pTGI (converted)): 8.71 µM
GI50 (MDA-MB-231): 1.82 µM
LC50 (MDA-MB-231): > 100 µM
TGI (MDA-MB-231; read-out: pTGI (converted)): 20.9 µM
GI50 (MDA-MB-468): 2.45 µM
LC50 (MDA-MB-468): > 100 µM
TGI (MDA-MB-468; read-out: pTGI (converted)): 7.59 µM
GI50 (A549): 1.48 µM
TGI (A549; read-out: pTGI (converted)): 3.72 µM
GI50 (KM12): 0.457 µM
CC50 (KM12; [8]): 9.55 µM
TGI (KM12; read-out: pTGI (converted)): 1.86 µM
GI50 (HT-29): 0.708 µM
CC50 (HT-29; [8]): 93.3 µM
TGI (HT-29; read-out: pTGI (converted)): 4.07 µM
GI50 ([7]; UACC-62): 2.19 µM
CC50 ([7]; UACC-62, read-out: pLC50 (the source's name) (converted)): 43.7 µM
TGI ([7]; UACC-62, read-out: pTGI (converted)): 7.24 µM
GI50 (U-251): 0.479 µM
CC50 (U-251; [8]): > 100 µM
TGI (U-251; read-out: pTGI (converted)): 13.8 µM
